Results as given in ChEMBL document CHEMBL1133678, “Synthesis of new indeno[1,2-c]isoquinolines: cytotoxic non-camptothecin topoisomerase I inhibitors” (2000).

Tests used:
Assay type in all cases: functional
[1] = tested on: SF-539; assay: Antiproliferative activity was determined for 50% growth inhibition against human CNS SF-539 cell line
In short: (§1)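 Human cancer cell lines from the roughly 55-line panel. GI50 is the concentration giving 50% growth inhibition. The test range was 10^-4 to 10^-8 M. Values outside the range were set to the minimum (10^-8 M) or the maximum (10^-4 M).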

[2] = tested on: Panel (Carcinoma cell lines); assay: Mean graph midpoint for growth inhibition of all human cancer cell lines; set-up: unit: µM
In short: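 Mean graph midpoint across all cell lines successfully tested in the roughly 55-line human cancer panel. Each line's GI50 is the 50% growth-inhibition concentration, tested over 10^-4 to 10^-8 M. Out-of-range values were set to 10^-8 M or 10^-4 M before averaging.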

[3] = tested on: HOP-62; assay: Antiproliferative activity was determined for 50% growth inhibition against human lung HOP-62 cell line; in short: as §1
[4] = tested on: OVCAR-3; assay: Antiproliferative activity was determined for 50% growth inhibition against human ovarian OVCAR-3 cell line; in short: as §1
[5] = tested on: SN12C; assay: Antiproliferative activity was determined for 50% growth inhibition against human renal SN12C cell line; in short: as §1
[6] = tested on: UACC-62; assay: Antiproliferative activity was determined for 50% growth inhibition against human melanoma UACC-62 cell line; in short: as §1
[7] = tested on: HCT-116; assay: Antiproliferative activity was determined for 50% growth inhibition against human colon HCT116 cell line; in short: as §1
[8] = tested on: DU-145; assay: Antiproliferative activity was determined for 50% growth inhibition against human Prostate DU-145 cell line; in short: as §1
[9] = tested on: MDA-MB-435; assay: Antiproliferative activity was determined for 50% growth inhibition against human breast MDA-MB-435 cell line; in short: as §1

Structure (SMILES) | GI50 ([1]; Homo sapiens, SF-539) [µM] | MGM [2] | GI50 ([3]; Homo sapiens, HOP-62) [µM] | GI50 ([4]; Homo sapiens, OVCAR-3) [µM] | GI50 ([5]; Homo sapiens, SN12C) [µM] | GI50 ([6]; Homo sapiens, UACC-62) [µM] | GI50 ([7]; Homo sapiens, HCT-116) [µM] | GI50 ([8]; Homo sapiens, DU-145) [µM] | GI50 ([9]; Homo sapiens, MDA-MB-435) [µM] | GI50 [1] [µM] | GI50 [5] [µM] | GI50 [8] [µM] | GI50 [3] [µM] | GI50 [4] [µM] | GI50 [6] [µM] | GI50 [7] [µM] | GI50 [9] [µM]
O=C1c2ccccc2-c2c1c1ccccc1c(=O)n2O | 15.3 | 29.5 | 56.6 | 30.2 | 35.7 | 21.5 | 24.3 | 40.2 | 29.1 | – | – | – | – | – | – | – | –
COc1cc2c3c(n(CCCBr)c(=O)c2cc1OC)-c1cc2c(cc1C3=O)OCO2 | 4.33 | 13.7 | 6.22 | 62.1 | 5.83 | 5.02 | 12 | 3.2 | 16.6 | – | – | – | – | – | – | – | –
COc1cc2c(cc1OC)-c1c(c3ccccc3c(=O)n1CCCN)C2=O.Cl | 2.93 | 0.62 | 0.19 | 0.85 | 0.43 | 1.27 | 0.35 | 0.89 | 1.05 | – | – | – | – | – | – | – | –
COc1cc2c(cc1OC)-c1c(c3cc(OC)c(OC)cc3c(=O)n1CCCNCCCCO)C2=O.Cl | – | 1.47 | 0.26 | 5.49 | – | 1.76 | 0.81 | – | 2.09 | 0.59 | 0.28 | 0.21 | – | – | – | – | –
COc1cc2c(cc1OC)-c1c(c3cc(OC)c(OC)cc3c(=O)n1CCCNCCCCO)C2=O | – | 0.85 | – | – | – | – | – | – | – | 0.06 | 0.11 | 0.1 | 0.14 | 3.52 | 1.67 | 0.71 | 2.36
CCn1c2c(c3cc(OC)c(OC)cc3c1=O)Cc1cc3c(cc1-2)OCO3 | > 100 | 85.1 | > 100 | > 100 | > 100 | > 100 | > 100 | > 100 | > 100 | – | – | – | – | – | – | – | –
CC[C@@]1(O)C(=O)OCc2c1cc1n(c2=O)Cc2cc3ccccc3nc2-1 [CAMPTOTHECIN] | 0.01 | – | 0.01 | – | 0.02 | 0.01 | 0.03 | 0.01 | 0.04 | – | – | – | – | – | – | – | –
COc1cc2c3c(n(C)c(=O)c2cc1OC)-c1cc2c(cc1C3=O)OCO2 | 41 | 20 | 1.3 | – | 68 | 4.2 | 35 | 37 | 96 | – | – | – | – | – | – | – | –
COc1cc2c(cc1OC)-c1c(c3cc(OC)c(OC)cc3c(=O)n1CCCNCCO)C2=O.Cl | – | 0.68 | – | – | – | – | – | – | – | 0.16 | 0.11 | 0.07 | 0.15 | 2.28 | 0.73 | 0.39 | 1.43
COc1cc2c(cc1OC)-c1c(c3cc(OC)c(OC)cc3c(=O)n1CCCNCCO)C2=O | – | 0.51 | – | – | – | 0.38 | 0.31 | – | 1.25 | 0.01 | 0.05 | 0.02 | 0.05 | 11.2 | – | – | –
COc1cc2c(cc1OC)-c1c(c3ccccc3c(=O)n1CCCCl)C2=O | > 100 | 76.1 | > 100 | > 100 | > 100 | > 100 | > 100 | > 100 | > 100 | – | – | – | – | – | – | – | –
COc1cc2c3c(n(CCCN)c(=O)c2cc1OC)-c1cc2c(cc1C3=O)OCO2.Cl | 0.26 | 0.16 | 0.06 | 0.31 | 0.31 | 0.25 | 0.13 | 0.04 | 1.21 | – | – | – | – | – | – | – | –
COc1cc2c3c(n(CCCNCCO)c(=O)c2cc1OC)-c1ccc2ccccc2c1C3=O | 0.22 | 0.19 | 0.17 | 0.27 | 0.15 | 0.16 | 0.18 | 0.28 | 0.42 | – | – | – | – | – | – | – | –
COc1cc2c3c(n(CCCNCCCO)c(=O)c2cc1OC)-c1cc2c(cc1C3=O)OCO2 | 0.01 | 0.2 | 0.03 | 1.19 | 0.01 | 0.01 | 0.04 | 0.01 | 0.47 | – | – | – | – | – | – | – | –
COc1cc2c(cc1OC)-c1c(c3cc(OC)c(OC)cc3c(=O)n1CCCNCCCO)C2=O.Cl | – | 1.14 | – | – | – | – | – | – | – | 0.42 | 0.23 | 0.23 | 0.32 | 3.8 | 1.87 | 0.71 | 2.42
O=C1c2ccccc2-c2c1c1ccccc1c(=O)n2CCCO | 52.5 | 10.3 | 4.89 | 28.8 | 6.49 | 16.2 | 3.64 | 9.56 | 39.7 | – | – | – | – | – | – | – | –
COc1cc2c3c(n(CCCN=[N+]=[N-])c(=O)c2cc1OC)-c1cc2c(cc1C3=O)OCO2 | 3 | 11.8 | 3.58 | 76.2 | 4.53 | – | 7.4 | 3.19 | > 100 | – | – | – | – | – | – | – | –
COc1cc2c(cc1OC)-c1c(c3ccccc3c(=O)n1CCCNCCO)C2=O.Cl | 0.45 | 0.95 | 0.62 | 3.64 | 2.07 | 0.63 | 0.34 | 0.44 | 0.97 | – | – | – | – | – | – | – | –
O=C1c2ccccc2-c2c1c1ccccc1c(=O)n2CCCBr | 4.61 | 13.3 | 4.59 | 23.5 | 7 | 10.1 | 4.47 | 13 | 21.5 | – | – | – | – | – | – | – | –
CCCCn1c2c(c3cc(OC)c(OC)cc3c1=O)Cc1cc3c(cc1-2)OCO3 | 3.4 | 21.3 | 12 | 91.9 | 21.7 | 6.51 | 13.2 | 5.37 | 92.4 | – | – | – | – | – | – | – | –
COc1cc2c3c(n(CCCNCCO)c(=O)c2cc1OC)-c1cc2c(cc1C3=O)OCO2 [LMP-744] | – | 0.21 | – | – | – | – | – | 0.02 | – | 0.09 | – | – | – | 1.5 | – | – | 0.68
O=C1c2ccccc2-c2c1c1ccccc1c(=O)n2CCO | 12.2 | 14.5 | 5.62 | 74.2 | 16.4 | 18.2 | 4.95 | 16.4 | 76.7 | – | – | – | – | – | – | – | –
COc1cc2c(cc1OC)-c1c(c3cc(OC)c(OC)cc3c(=O)n1CCCNCCCO)C2=O | – | 0.55 | – | 1.9 | 0.15 | 1.51 | 0.46 | – | – | 0.08 | – | 0.1 | 0.07 | – | – | – | 1.09
COc1cc2c3c(n(CCCCl)c(=O)c2cc1OC)-c1cc2c(cc1C3=O)OCO2 | 40.7 | 47.9 | 40.4 | > 100 | 24 | 68.6 | 72.6 | 16.8 | 80.5 | – | – | – | – | – | – | – | –
O=C1c2cc3c(cc2-c2c1c1ccccc1c(=O)n2CCCNCCCO)OCO3 | 16.2 | 15.5 | 7.17 | 15 | 14.2 | > 100 | 12.5 | 16.7 | 19.9 | – | – | – | – | – | – | – | –
COc1cc2c3c(n(C)c(=O)c2cc1OC)-c1cc2c(cc1C3)OCO2 | 61.2 | 43.7 | 11.8 | > 100 | 43.6 | 50 | 42.9 | 42.5 | > 100 | – | – | – | – | – | – | – | –
COc1cc2c(cc1OC)-c1c(c3cc(OC)c(OC)cc3c(=O)n1CCCBr)C2=O | 2.58 | 6.91 | 1.87 | 60.1 | 3.15 | 1.91 | 3.53 | 1.92 | 11.7 | – | – | – | – | – | – | – | –
COc1cc2c3c(n(CCCN)c(=O)c2cc1OC)-c1ccc2ccccc2c1C3=O.Cl | 1.53 | 3.72 | 1.89 | 3.73 | 6.54 | 17.5 | 1.73 | 1.64 | 2.14 | – | – | – | – | – | – | – | –
O=C1c2cc3c(cc2-c2c1c1ccccc1c(=O)n2CCCCl)OCO3 | > 100 | 35.1 | 13.1 | 66.3 | > 100 | 53.8 | 74 | 12.7 | > 100 | – | – | – | – | – | – | – | –
